Data set [1] is filed under the species Rattus norvegicus. The data set is described as follows: Amount of deuterium retained was reported after normal workup in beta-naphthoflavone-treated male rats with the substrate rac 7-D. Format: ADME, organism-based. The method, boiled down:
(§1)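 Liver microsomes from male Sprague-Dawley rats (140–160 g), untreated or pretreated with phenobarbital or β-naphthoflavone; protein set to 10 mg/mL. The 1-mL mix held substrate, an NADP+/glucose 6-phosphate/MgCl2 cofactor solution, glucose-6-phosphate dehydrogenase and microsomes in 0.05 M phosphate pH 7.4. It ran 10 min at 37 °C, in duplicate. Hydroxywarfarins were measured by capillary GC-MS, and % deuterium retention was calculated as product over substrate incorporation.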

The species entered for data set [2] is Rattus norvegicus. The data set is described as follows: Amount of deuterium retained was reported after reincubation followed by normal workup in phenobarbital treated male rats. The data set is classed as ADME, organism-based.
The species named for data set [3] is Rattus norvegicus. The data set is described as follows: Amount of deuterium retained was reported after reincubation followed by normal workup in phenobarbital treated male rats with rac 8-D. The data set is classed as ADME, organism-based.
The species named for data set [4] is Rattus norvegicus. The data set is described as follows: Compound incubated with microsomal preparations from beta-naphthoflavone-treated male rats with the substrate rac 7-D and the amount of deuterium retained was reported after reincubation followed by normal workup. Format: ADME.
For data set [5], the species on record is Rattus norvegicus. The data set is described as follows: Compound incubated with microsomal preparations from phenobarbital treated male rats with the substrate rac 8-D and the amount of deuterium retained was reported after normal workup. The data set is classed as ADME. The method, boiled down: as §1
The species entered for data set [6] is Rattus norvegicus. The data set is described as follows: Amount of deuterium retained was reported after normal workup in rats. Format: ADME, organism-based. The method, boiled down: as §1

SMILES strings stand for the structures.

With `CC(=O)CC(c1ccccc1)c1c(O)oc2c(O)cccc2c1=O` (centres undefined), the Deuterium retention worked out at 76% in the data set filed under Rattus norvegicus [1]; 83% in the data set listed under Rattus norvegicus [2]; 58% in the data set filed under Rattus norvegicus [3]; 76% in the data set filed under Rattus norvegicus [4]; 58% in the data set listed under Rattus norvegicus [5]; 82% in the data set filed under Rattus norvegicus [6].
Regarding `CC(=O)CC(c1ccccc1)c1c(O)oc2ccc(O)cc2c1=O` (centres undefined), the Deuterium retention came to 84% in the data set filed under Rattus norvegicus [1]; 65% in the data set filed under Rattus norvegicus [2]; 89% in the data set listed under Rattus norvegicus [3]; 84% in the data set filed under Rattus norvegicus [4]; 90% in the data set filed under Rattus norvegicus [5]; 66% in the data set filed under Rattus norvegicus [6].
`CC(=O)CC(c1ccccc1)c1c(O)oc2cc(O)ccc2c1=O` (centres undefined): the Deuterium retention in the data set filed under Rattus norvegicus [1] amounted to 52%; in the data set filed under Rattus norvegicus [2], 76%; in the data set listed under Rattus norvegicus [3], 83%; in the data set filed under Rattus norvegicus [4] it was 50%; in the data set listed under Rattus norvegicus [5] it was 84%; in the data set filed under Rattus norvegicus [6], 76%.
In the case of `CC(=O)CC(c1ccc(O)cc1)c1c(O)oc2ccccc2c1=O` (centres undefined), the Deuterium retention was 86% in the data set filed under Rattus norvegicus [1]; 85% in the data set listed under Rattus norvegicus [2]; 91% in the data set listed under Rattus norvegicus [3]; 83% in the data set listed under Rattus norvegicus [4]; 92% in the data set filed under Rattus norvegicus [5]; 84% in the data set listed under Rattus norvegicus [6].

Source of the values: ChEMBL document CHEMBL1123118, “Substrate probes for the mechanism of aromatic hydroxylation catalyzed by cytochrome P-450: selectively deuterated analogues of warfarin” (J Med Chem, 1985).
